According to ChEMBL document CHEMBL1152161, “A facile synthesis, antibacterial, and antitubercular studies of some piperidin-4-one and tetrahydropyridine derivatives” (2008):
Values after ≈ are worked out from the molar mass of the structure shown. Active and inactive are the calls of the source. The rule behind the calls is not given here.

Legend:
Haemophilus influenzae [1] = test: Antibacterial activity against Haemophilus influenzae at 128 ug/mL by broth micro dilution method; format: functional, organism-based
[2] = system: Mycobacterium tuberculosis; test: Antitubercular potency, ratio of Isoniazid MIC to drug MIC against Mycobacterium tuberculosis H37Rv ATCC 27294; format: functional
Enterococcus faecalis [3] = test: Antibacterial activity against Enterococcus faecalis by broth micro dilution method; format: functional
Method in brief: (§1)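 MIC90 was found by broth microdilution following NCCLS methods. Compounds were tested up to a top concentration of […]. Linezolid and trovafloxacin served as positive controls and DMSO as the negative control.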

Enterococcus faecium [4] = test: Antibacterial activity against vancomycin-resistant Enterococcus faecium by broth micro dilution method; format: functional; conditions: Enterococcus faecium
Method in brief: (§2)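 MIC90 was determined by broth microdilution following NCCLS methods. Linezolid and trovafloxacin were run as positive controls, with DMSO as the negative control. Compounds were tested up to a top concentration of 128.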

Staphylococcus aureus [5] = test: Antibacterial activity against Staphylococcus aureus by broth micro dilution method; format: functional; method in brief: as §1
Pseudomonas aeruginosa [6] = test: Antibacterial activity against Pseudomonas aeruginosa by broth micro dilution method; format: functional; method in brief: as §1
Escherichia coli [7] = test: Antibacterial activity against Escherichia coli LCB0012 at 128 ug/mL by broth micro dilution method; format: functional, organism-based
Enterococcus faecium [8] = test: Antibacterial activity against Enterococcus faecium by broth micro dilution method; format: functional; method in brief: as §1
[9] = system: Staphylococcus epidermidis; test: Antibacterial activity against Staphylococcus epidermidis by broth micro dilution method; format: functional; method in brief: as §2
Escherichia coli [10] = test: Antibacterial activity against Escherichia coli LCB0010 at 128 ug/mL by broth micro dilution method; format: functional, organism-based
[11] = system: Mycobacterium tuberculosis; test: Antitubercular potency, ratio of Rifampicin MIC to drug MIC against Mycobacterium tuberculosis H37Rv ATCC 27294; format: functional
[12] = system: Staphylococcus epidermidis; test: Antibacterial activity against methicillin-resistant Staphylococcus epidermidis by broth micro dilution method; format: functional; method in brief: as §2
Enterococcus faecalis [13] = test: Antibacterial activity against vancomycin and linezolid-resistant Enterococcus faecalis by broth micro dilution method; format: functional; method in brief: as §2
[14] = system: Mycobacterium tuberculosis; test: Antitubercular activity against Mycobacterium tuberculosis H37Rv ATCC 27294 by radiometric respiratory technique; format: functional
Moraxella catarrhalis [15] = test: Antibacterial activity against Moraxella catarrhalis by broth micro dilution method; format: functional; method in brief: as §1
Escherichia coli [16] = test: Antibacterial activity against Escherichia coli LCB0011 at 128 ug/mL by broth micro dilution method; format: functional, organism-based
Enterococcus faecalis [17] = test: Antibacterial activity against vancomycin-resistant Enterococcus faecalis by broth micro dilution method; format: functional; method in brief: as §2
Staphylococcus aureus [18] = test: Antibacterial activity against methicillin-resistant Staphylococcus aureus by broth micro dilution method; format: functional; method in brief: as §2
Klebsiella pneumoniae [19] = test: Antibacterial activity against Klebsiella pneumoniae at 128 ug/mL by broth micro dilution method; format: functional, organism-based
Escherichia coli [20] = test: Antibacterial activity against Escherichia coli LCB0010 by broth micro dilution method; format: functional; method in brief: as §1
Escherichia coli [21] = test: Antibacterial activity against Escherichia coli LCB0011 by broth micro dilution method; format: functional; method in brief: as §1
Escherichia coli [22] = test: Antibacterial activity against Escherichia coli LCB0012 by broth micro dilution method; format: functional; method in brief: as §1
Klebsiella pneumoniae [23] = test: Antibacterial activity against Klebsiella pneumoniae by broth micro dilution method; format: functional; method in brief: as §1
Haemophilus influenzae [24] = test: Antibacterial activity against Haemophilus influenzae by broth micro dilution method; format: functional; method in brief: as §1
Pseudomonas aeruginosa [25] = test: Antibacterial activity against Pseudomonas aeruginosa at 128 ug/mL by broth micro dilution method; format: functional, organism-based
Enterococcus faecalis [26] = test: Antibacterial activity against vancomycin and linezolid-resistant Enterococcus faecalis at 128 ug/mL by broth micro dilution method; format: functional, organism-based; method in brief: as §2
[27] = system: Mycobacterium tuberculosis; test: Antitubercular activity against Mycobacterium tuberculosis H37Rv ATCC 27294 at 256 ug/mL by radiometric respiratory technique; format: functional, organism-based
Staphylococcus aureus [28] = test: Antibacterial activity against Staphylococcus aureus at 128 ug/mL by broth micro dilution method; format: functional, organism-based
[29] = system: Staphylococcus epidermidis; test: Antibacterial activity against Staphylococcus epidermidis at 128 ug/mL by broth micro dilution method; format: functional, organism-based
Enterococcus faecium [30] = test: Antibacterial activity against Enterococcus faecium at 128 ug/mL by broth micro dilution method; format: functional, organism-based
[31] = system: Staphylococcus epidermidis; test: Antibacterial activity against methicillin-resistant Staphylococcus epidermidis at 128 ug/mL by broth micro dilution method; format: functional, organism-based; method in brief: as §2
Enterococcus faecalis [32] = test: Antibacterial activity against vancomycin-resistant Enterococcus faecalis at 128 ug/mL by broth micro dilution method; format: functional, organism-based; method in brief: as §2
Moraxella catarrhalis [33] = test: Antibacterial activity against Moraxella catarrhalis at 128 ug/mL by broth micro dilution method; format: functional, organism-based
Enterococcus faecium [34] = test: Antibacterial activity against vancomycin-resistant Enterococcus faecium at 128 ug/mL by broth micro dilution method; format: functional, organism-based; method in brief: as §2

| Structure (SMILES) | Activity (Haemophilus influenzae [1]) | Ratio [2] | MIC90 (Enterococcus faecalis [3]) | MIC90 (Enterococcus faecium [4]) | MIC90 (Staphylococcus aureus [5]) | MIC90 (Pseudomonas aeruginosa [6]) | Activity (Escherichia coli [7]) | MIC90 (Enterococcus faecium [8]) | MIC90 [9] | Activity (Escherichia coli [10]) | Ratio [11] | MIC90 [12] | MIC90 (Enterococcus faecalis [13]) | MIC [14] | MIC90 (Moraxella catarrhalis [15]) | Activity (Escherichia coli [16]) | MIC90 (Enterococcus faecalis [17]) | MIC90 (Staphylococcus aureus [18]) | Activity (Klebsiella pneumoniae [19]) | MIC90 (Escherichia coli [21]) | further results |
| --- | --- | --- | --- | --- | --- | --- | --- | --- | --- | --- | --- | --- | --- | --- | --- | --- | --- | --- | --- | --- | --- |
| CCOC(=O)C1=C(O)CC(c2ccccc2)N(C(=O)CCl)C1c1ccccc1 (stereo not given) | inactive | 1.56 | 32 µg/mL (≈ 80 µM) | 16 µg/mL (≈ 40 µM) | 32 µg/mL (≈ 80 µM) | 64 µg/mL (≈ 160 µM) | inactive | 64 µg/mL (≈ 160 µM) | 64 µg/mL (≈ 160 µM) | inactive | 200 | 128 µg/mL (≈ 320 µM) | 32 µg/mL (≈ 80 µM) | 16 µg/mL (≈ 40 µM) | 32 µg/mL (≈ 80 µM) | inactive | 64 µg/mL (≈ 160 µM) | 64 µg/mL (≈ 160 µM) | inactive |  |  |
| N[C@@H]1[C@H]2CN(c3nc4c(cc3F)c(=O)c(C(=O)O)cn4-c3ccc(F)cc3F)C[C@@H]12 [TROVAFLOXACIN] |  |  | 0.128 µg/mL (≈ 0.307 µM) | 8 µg/mL (≈ 19.2 µM) | < 0.0625 µg/mL | 0.125 µg/mL (≈ 0.3 µM) |  | 64 µg/mL (≈ 154 µM) | < 0.0625 µg/mL |  |  |  | 16 µg/mL (≈ 38.4 µM) |  | < 0.0625 µg/mL |  | 8 µg/mL (≈ 19.2 µM) | 1 µg/mL (≈ 2.4 µM) |  | < 0.0625 µg/mL | MIC90 (Escherichia coli [20]): < 0.0625 µg/mL; MIC90 (Escherichia coli [22]): < 0.0625 µg/mL; MIC90 (Klebsiella pneumoniae [23]): 0.125 µg/mL (≈ 0.3 µM); MIC90 (Haemophilus influenzae [24]): < 0.0625 µg/mL |
| CCOC(=O)C1=C(OS(=O)(=O)c2ccc([N+](=O)[O-])cc2)CC(c2ccccc2)N(C(=O)CCl)C1c1ccccc1 (stereo not given) | inactive | 1.56 | 16 µg/mL (≈ 27.3 µM) | 16 µg/mL (≈ 27.3 µM) | 16 µg/mL (≈ 27.3 µM) |  | inactive | 32 µg/mL (≈ 54.7 µM) | 64 µg/mL (≈ 109 µM) | inactive | 200 | 64 µg/mL (≈ 109 µM) | 64 µg/mL (≈ 109 µM) | 16 µg/mL (≈ 27.3 µM) | 32 µg/mL (≈ 54.7 µM) |  | 32 µg/mL (≈ 54.7 µM) | 64 µg/mL (≈ 109 µM) |  | 128 µg/mL (≈ 219 µM) | Activity (Pseudomonas aeruginosa [25]): inactive; MIC90 (Klebsiella pneumoniae [23]): 64 µg/mL (≈ 109 µM) |
| CCOC(=O)C1=C(OS(=O)(=O)c2cccc([N+](=O)[O-])c2)CC(c2ccccc2)N(C(=O)CCl)C1c1ccccc1 (stereo not given) | inactive |  | 128 µg/mL (≈ 219 µM) |  |  |  | inactive |  |  | inactive |  |  |  |  |  | inactive |  | 128 µg/mL (≈ 219 µM) | inactive |  | Activity (Pseudomonas aeruginosa [25]): inactive; Activity (Enterococcus faecalis [26]): inactive; Activity [27]: inactive; Activity (Staphylococcus aureus [28]): inactive; Activity [29]: inactive; Activity (Enterococcus faecium [30]): inactive; Activity [31]: inactive; Activity (Enterococcus faecalis [32]): inactive; Activity (Moraxella catarrhalis [33]): inactive; Activity (Enterococcus faecium [34]): inactive |
